Values after ≈ are worked out from the molar mass of the structure shown.
Key:
Format in all cases: functional
[1] = test system: Leptospira kirschneri serovar Grippotyphosa; assay: Antimicrobial activity against Leptospira kirschneri serovar Grippotyphosa isolate 13 by broth microdilution method
Outline: (§1)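 Serial twofold dilutions in EMJH medium, final 32.0 to 0.016 μg/ml (units/ml for penicillin). Inoculum from 7-day EMJH cultures grown at 30°C, counted by Petroff-Hausser chamber under dark-field microscopy, added at 2 × 10^6 organisms/ml. Plates incubated at 30°C; alamarBlue added on day 3 and colour read on day 5. MIC is the lowest concentration without blue-to-pink change; median of triplicate runs.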

Leptospira weilii [2] = assay: Antimicrobial activity against Leptospira weilii isolate 6 by broth microdilution method
Outline: (§2)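 Strains grown 7 days in EMJH medium at 30°C; inoculum counted by Petroff-Hausser chamber under dark-field microscopy and added at 2 × 10^6 organisms/ml. Twofold serial dilutions in EMJH, final 32.0 to 0.016 μg/ml (units/ml for penicillin), 96-well round-bottom plates, 30°C. alamarBlue added day 3; colour read day 5. MIC is lowest concentration without blue-to-pink change. Triplicate runs, median reported; L. interrogans Icterohaemorrhagiae quality control.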

[3] = Antimicrobial activity against Leptospira interrogans serovar Bataviae isolate 1 by broth microdilution method; outline: as §2
Leptospira weilii [4] = assay: Antimicrobial activity against Leptospira weilii isolate 8 by broth microdilution method; outline: as §2
[5] = Antimicrobial activity against Leptospira interrogans serovar Canicola isolate 11 by broth microdilution method; outline: as §2
[6] = Antimicrobial activity against Leptospira interrogans isolate 7 by broth microdilution method; outline: as §1
[7] = Antimicrobial activity against Leptospira interrogans serovar Pyrogenes isolate 5 by broth microdilution method; outline: as §2
[8] = Antimicrobial activity against Leptospira interrogans serovar Pomona isolate 12 by broth microdilution method; outline: as §2
[9] = Antimicrobial activity against Leptospira interrogans serovar Icterohaemorrhagiae isolate 9 by broth microdilution method; outline: as §2
[10] = Antimicrobial activity against Leptospira interrogans serovar Icterohaemorrhagiae isolate 10 by broth microdilution method; outline: as §2
[11] = Antimicrobial activity against Leptospira interrogans serovar Icterohaemorrhagiae isolate 3 by broth microdilution method; outline: as §2
[12] = Antimicrobial activity against Leptospira interrogans serovar Grippotyphosa isolate 2 by broth microdilution method; outline: as §1
[13] = Antimicrobial activity against Leptospira interrogans serovar Pomona isolate 4 by broth microdilution method; outline: as §2
[14] = Leptospira kirschneri, isolate 13, read-out: MIC
[15] = Leptospira weilii, isolate 6, read-out: MIC
[16] = Leptospira interrogans, isolate 1, read-out: MIC
[17] = Leptospira weilii, isolate 8, read-out: MIC
[18] = Leptospira interrogans, isolate 11, read-out: MIC
[19] = Leptospira interrogans, isolate 7, read-out: MIC
[20] = Leptospira interrogans, isolate 5, read-out: MIC
[21] = Leptospira interrogans, isolate 12, read-out: MIC
[22] = Leptospira interrogans, isolate 9, read-out: MIC
[23] = Leptospira interrogans, isolate 10, read-out: MIC
[24] = Leptospira interrogans, isolate 3, read-out: MIC
[25] = Leptospira interrogans, isolate 4, read-out: MIC

## CC[C@H]1OC(=O)[C@H](C)[C@@H](O[C@H]2C[C@@](C)(OC)[C@@H](O)[C@H](C)O2)[C@H](C)[C@@H](O[C@@H]2O[C@H](C)C[C@H](N(C)C)[C@H]2O)[C@](C)(O)C[C@@H](C)CN(C)[C@H](C)[C@@H](O)[C@]1(C)O [AZITHROMYCIN]
[1]; [14]
  MIC: < 0.016 µg/mL
Leptospira weilii [2]; [15]
  MIC: < 0.016 µg/mL
[3]; [16]
  MIC: < 0.016 µg/mL
Leptospira weilii [4]; [17]
  MIC: < 0.016 µg/mL
[5]; [18]
  MIC: < 0.016 µg/mL
[6]; [19]
  MIC: < 0.016 µg/mL
[7]; [20]
  MIC: < 0.016 µg/mL
[8]; [21]
  MIC: < 0.016 µg/mL
[9]; [22]
  MIC: < 0.016 µg/mL
[10]; [23]
  MIC: < 0.016 µg/mL
[11]; [24]
  MIC: < 0.016 µg/mL
[12]
  MIC: < 0.016 µg/mL
[13]; [25]
  MIC: < 0.016 µg/mL

## COc1c(N2C[C@@H]3CCCN[C@@H]3C2)c(F)cc2c(=O)c(C(=O)O)cn(C3CC3)c12 [MOXIFLOXACIN]
[1]; [14]
  MIC: 0.03 µg/mL (≈ 0.0747 µM)
Leptospira weilii [2]; [15]
  MIC: 0.06 µg/mL (≈ 0.149 µM)
[3]; [16]
  MIC: 0.06 µg/mL (≈ 0.149 µM)
Leptospira weilii [4]; [17]
  MIC: 0.125 µg/mL (≈ 0.311 µM)
[5]; [18]
  MIC: 0.03 µg/mL (≈ 0.0747 µM)
[6]; [19]
  MIC: 0.06 µg/mL (≈ 0.149 µM)
[7]; [20]
  MIC: 0.06 µg/mL (≈ 0.149 µM)
[8]; [21]
  MIC: < 0.016 µg/mL
[9]; [22]
  MIC: 0.125 µg/mL (≈ 0.311 µM)
[10]; [23]
  MIC: 0.125 µg/mL (≈ 0.311 µM)
[11]; [24]
  MIC: 0.06 µg/mL (≈ 0.149 µM)
[12]
  MIC: 0.06 µg/mL (≈ 0.149 µM)
[13]; [25]
  MIC: 0.125 µg/mL (≈ 0.311 µM)

## CC[C@H]1OC(=O)[C@H](C)[C@@H](O[C@H]2C[C@@](C)(OC)[C@@H](O)[C@H](C)O2)[C@H](C)[C@@H](O[C@@H]2O[C@H](C)C[C@H](N(C)C)[C@H]2O)[C@](C)(OC)C[C@@H](C)C(=O)[C@H](C)[C@@H](O)[C@]1(C)O [CLARITHROMYCIN]
[1]; [14]
  MIC: < 0.016 µg/mL
Leptospira weilii [2]; [15]
  MIC: < 0.016 µg/mL
[3]; [16]
  MIC: < 0.016 µg/mL
Leptospira weilii [4]; [17]
  MIC: < 0.016 µg/mL
[5]; [18]
  MIC: < 0.016 µg/mL
[6]; [19]
  MIC: < 0.016 µg/mL
[7]; [20]
  MIC: < 0.016 µg/mL
[8]; [21]
  MIC: < 0.016 µg/mL
[9]; [22]
  MIC: < 0.016 µg/mL
[10]; [23]
  MIC: < 0.016 µg/mL
[11]; [24]
  MIC: < 0.016 µg/mL
[12]
  MIC: < 0.016 µg/mL
[13]; [25]
  MIC: < 0.016 µg/mL

## CC1(C)S[C@@H]2[C@H](NC(=O)Cc3ccccc3)C(=O)N2[C@H]1C(=O)O [PENICILLIN G]
[1]
  MIC: 0.125 U/ml
Leptospira weilii [2]
  MIC: 0.03 U/ml
[3]
  MIC: <0.016 U/ml
Leptospira weilii [4]
  MIC: 0.06 U/ml
[5]
  MIC: 0.25 U/ml
[6]
  MIC: 0.06 U/ml
[7]
  MIC: <0.016 U/ml
[8]
  MIC: 0.06 U/ml
[9]
  MIC: <0.016 U/ml
[10]
  MIC: <0.016 U/ml
[11]
  MIC: <0.016 U/ml
[13]
  MIC: 0.06 U/ml

## O=C(O)c1cn(C2CC2)c2cc(N3CCNCC3)c(F)cc2c1=O [CIPROFLOXACIN]
[1]; [14]
  MIC: 0.03 µg/mL (≈ 0.0905 µM)
Leptospira weilii [2]; [15]
  MIC: 0.125 µg/mL (≈ 0.377 µM)
[3]; [16]
  MIC: 0.125 µg/mL (≈ 0.377 µM)
Leptospira weilii [4]; [17]
  MIC: 0.125 µg/mL (≈ 0.377 µM)
[5]; [18]
  MIC: 0.06 µg/mL (≈ 0.181 µM)
[6]; [19]
  MIC: 0.125 µg/mL (≈ 0.377 µM)
[7]; [20]
  MIC: 0.125 µg/mL (≈ 0.377 µM)
[8]; [21]
  MIC: 0.06 µg/mL (≈ 0.181 µM)
[9]; [22]
  MIC: 0.125 µg/mL (≈ 0.377 µM)
[10]; [23]
  MIC: 0.125 µg/mL (≈ 0.377 µM)
[11]; [24]
  MIC: 0.125 µg/mL (≈ 0.377 µM)
[12]
  MIC: 0.125 µg/mL (≈ 0.377 µM)
[13]; [25]
  MIC: 0.25 µg/mL (≈ 0.754 µM)

## CO/N=C(\C(=O)N[C@@H]1C(=O)N2C(C(=O)O)=C(CSc3nc(=O)c(O)nn3C)CS[C@H]12)c1csc(N)n1 [CEFTRIAXONE]
[1]; [14]
  MIC: < 0.016 µg/mL
Leptospira weilii [2]; [15]
  MIC: 0.06 µg/mL (≈ 0.108 µM)
[3]; [16]
  MIC: 0.03 µg/mL (≈ 0.0541 µM)
Leptospira weilii [4]; [17]
  MIC: 0.03 µg/mL (≈ 0.0541 µM)
[5]; [18]
  MIC: 0.03 µg/mL (≈ 0.0541 µM)
[6]; [19]
  MIC: 0.06 µg/mL (≈ 0.108 µM)
[7]; [20]
  MIC: < 0.016 µg/mL
[8]; [21]
  MIC: < 0.016 µg/mL
[9]; [22]
  MIC: < 0.016 µg/mL
[10]; [23]
  MIC: < 0.016 µg/mL
[11]; [24]
  MIC: < 0.016 µg/mL
[12]
  MIC: 0.06 µg/mL (≈ 0.108 µM)
[13]; [25]
  MIC: 0.06 µg/mL (≈ 0.108 µM)
